Experimental data gathered from unrelated publications.
EGFR T790M: Epidermal growth factor receptor (EGFR, Homo sapiens, UniProt P00533, T790M)
EGFR del747-750/T751S: Epidermal growth factor receptor (EGFR, Homo sapiens, UniProt P00533, del747-750/T751S)
EGFR: Epidermal growth factor receptor (EGFR, Homo sapiens, UniProt P00533)
EGFR G719S: Epidermal growth factor receptor (EGFR, Homo sapiens, UniProt P00533, G719S)
EGFR A750P/del747-749: Epidermal growth factor receptor (EGFR, Homo sapiens, UniProt P00533, A750P/del747-749)
EGFR del746-750: Epidermal growth factor receptor (EGFR, Homo sapiens, UniProt P00533, del746-750)
EGFR L858R/T790M: Epidermal growth factor receptor (EGFR, Homo sapiens, UniProt P00533, L858R/T790M)
EGFR G719C: Epidermal growth factor receptor (EGFR, Homo sapiens, UniProt P00533, G719C)
EGFR del752-759: Epidermal growth factor receptor (EGFR, Homo sapiens, UniProt P00533, del752-759)

| Compound | target | test | conditions | remaining binding [%] |
| --- | --- | --- | --- | --- |
| O=C(c1ccc(Nc2nccc(-c3cc4ccccc4s3)n2)cc1)N1CCC(N2CCCC2)CC1 | EGFR T790M | binding, competition with immobilised ligand | 1 µM | 67 |
| CCOCCn1cc(C(=O)Nc2ccc(-n3nc(-c4cccnc4)cc3C(F)(F)F)cn2)ccc1=O | EGFR del747-750/T751S | cell-free assay, competition with immobilised ligand | 1 µM | 100 |
| CN(C)c1nccc(-c2cnn3ncccc23)n1 | EGFR | binding | 1 µM | 100 |
| COc1cnc(Nc2cccc(S(N)(=O)=O)c2)nc1N1CCN(c2ccccc2)CC1 | EGFR T790M | binding, competition with immobilised ligand | 1 µM | 72 |
| FC(F)(F)c1ccc2c(c1)nc(-c1cccnc1)n2C1CC1 | EGFR G719S | cell-free assay, competition with immobilised ligand | 1 µM | 93 |
| O=C(c1ccc(Nc2ncc(Cl)c(-c3cc4ccccc4s3)n2)cc1)N1CCC(N2CCCC2)CC1 | EGFR | binding, competition with immobilised ligand | 1 µM | 90 |
| CCN1CCN(Cc2ccc(C(=O)Nc3ccc(C)c(Oc4ccc5c(c4)CC(=O)N5)c3)cc2C(F)(F)F)CC1 | Epidermal growth factor receptor (EGFR, Homo sapiens, UniProt P00533, del747-752/P753S) | binding, competition with immobilised ligand | 1 µM | 100 |
| COc1cnc(Nc2cccc(S(N)(=O)=O)c2)nc1N1CCN(c2ccccc2)C(=O)C1 | EGFR A750P/del747-749 | binding, competition with immobilised ligand | 1 µM | 92 |
| Nc1cnc(N2CCc3cc(S(=O)(=O)Nc4c(F)cc(Cl)cc4F)cc(N4CCCC4=O)c32)nc1 | Epidermal growth factor receptor (EGFR, Homo sapiens, UniProt P00533, L858R) | cell-free assay, competition with immobilised ligand | 1 µM | 85 |
| C[C@@H]1CCN(c2nccc(-c3cnn4ncccc34)n2)C1 | EGFR T790M | binding | 1 µM | 79 |
| CO[C@@H](C)c1c(Nc2ccc([C@@H](N(C)C(=O)C3CCS(=O)(=O)CC3)C(F)(F)F)cc2)cnc2cc(Cl)nn12 | EGFR G719S | cell-free assay, competition with immobilised ligand | 1 µM | 96 |
| CN1CCN(c2ccc(Nc3nccc(-c4ccccc4)n3)cc2C(F)(F)F)CC1 | EGFR del746-750 | binding | 10 µM | 56 |
| c1cncc(-c2cccc(Nc3nccc(NC4CCCCC4)n3)c2)c1 | EGFR L858R/T790M | binding, competition with immobilised ligand | 10 µM | 29 |
| CCS(=O)(=O)c1cc2cc(C[C@@](O)(CC(C)(C)c3ccc(F)cc3C(N)=O)C(F)(F)F)[nH]c2cn1 | EGFR del747-750/T751S | cell-free assay, competition with immobilised ligand | 1 µM | 93 |
| CC1CCCN1c1nccc(-c2cnn3ncccc23)n1 (stereo not shown) | EGFR L858R/T790M | binding | 1 µM | 100 |
| O=C(c1ccc(Nc2ncc(Cl)c(-c3ccc(Cl)s3)n2)cc1)N1CCC(N2CCCC2)CC1 | EGFR del746-750 | binding, competition with immobilised ligand | 1 µM | 90 |

| Compound | target | test | conditions | remaining binding [%] |
| --- | --- | --- | --- | --- |
| O=C(Nc1c[nH]nc1C(=O)NC1CCNCC1)c1cc(F)cc(F)c1 | EGFR A750P/del747-749 | binding, competition with immobilised ligand | 1 µM | 80 |
| COc1ccnn2ncc(-c3ccnc(N(C)C)n3)c12 | EGFR | binding | 1 µM | 79 |
| COc1ncc2cc3ccccc3nc2c1C#N | EGFR | cell-free assay, competition with immobilised ligand | 5 µM | 94 |
| Nc1ncc2c(n1)-c1c([nH]c3ccc(C#CC4CC4)cc13)CCCC2 | EGFR G719C | binding, competition with immobilised ligand | 1 µM | 91 |
| CNCc1ccccc1-c1csc([C@H](C)Nc2nc(C)nc3cc(OC)c(OC)cc23)c1 | EGFR G719C | cell-free assay, competition with immobilised ligand | 1 µM | 85 |
| CN(CCCC(F)(F)F)c1nccc(-c2cnn3ncccc23)n1 | EGFR del752-759 | binding | 1 µM | 85 |
| O=C(NCCCN1CCOCC1)c1ccc(Nc2nccc(-c3cc4ccccc4s3)n2)cc1 | EGFR G719C | binding, competition with immobilised ligand | 1 µM | 99 |
| F[C@@H]1CCN(c2nccc(-c3cnn4ncccc34)n2)C1 | EGFR del752-759 | binding | 1 µM | 100 |
| CNC(=O)[C@@H]1CC[C@@H](n2c(-c3ccc4cnccc4c3)nc3ccc(C(=O)NCc4cccc(C(N)=O)c4)cc32)C1 | EGFR L858R/T790M | binding, competition with immobilised ligand | 1 µM | 92 |
| c1ccc(N2CCN(Cc3nc4ccccc4[nH]3)CC2)nc1 | EGFR A750P/del747-749 | cell-free assay, competition with immobilised ligand | 1 µM | 100 |
| O=C(NCCCN1CCOCC1)c1ccc(Nc2ncc(Cl)c(-c3ccc(Cl)s3)n2)cc1 | EGFR | binding, competition with immobilised ligand | 1 µM | 89 |
| CN(C)c1ncc(F)c(-c2cnn3ncccc23)n1 | EGFR L858R/T790M | binding | 1 µM | 74 |
| CCC(=O)N[C@H]1CC[C@@H](C(=O)N(C)c2ccc(-c3nc4ccccc4o3)cc2)C1 | EGFR del746-750 | cell-free assay, competition with immobilised ligand | 1 µM | 78 |
| O=C(NCC1CCOCC1)c1n[nH]cc1NC(=O)c1c(F)cccc1F | EGFR del746-750 | binding, competition with immobilised ligand | 1 µM | 100 |
| Cc1cnc(Nc2ccc(C(=O)N3CCC(N4CCCC4)CC3)cc2)nc1-c1cc2ccccc2s1 | EGFR G719S | binding, competition with immobilised ligand | 1 µM | 97 |
